From paper PMC3774303 (Journal of medicinal chemistry, 2013)
Entries after “also recorded” stand apart in the source; their conditions may differ.

Tests used:
[1] = target: T1, CT-L proteolytic activity of the purified rabbit 20S proteasome (Oryctolagus cuniculus, UniProt G1T4Q9); test: CT-L proteolytic activity assay, fluorogenic peptide Suc-Leu-Leu-Val-Tyr-AMC; format: biochemical; details: for IC50: IC50 (μM) CT-L, 1 nM purified 20S rabbit proteasome, 20 μM Suc-Leu-Leu-Val-Tyr-AMC, 1 h at 37 °C, average of 2 or more determinations; for fold loss of CT-L activity compared to 11ad: relative to 11ad
T1 sequence (G1T4Q9 60-263): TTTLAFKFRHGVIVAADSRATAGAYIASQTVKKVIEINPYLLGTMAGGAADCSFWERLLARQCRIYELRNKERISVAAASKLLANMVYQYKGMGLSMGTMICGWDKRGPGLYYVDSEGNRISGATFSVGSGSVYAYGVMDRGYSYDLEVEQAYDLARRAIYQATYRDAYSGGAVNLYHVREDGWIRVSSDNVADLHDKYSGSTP

[2] = target: PGPH-L activity of purified 20S rabbit proteasome (Oryctolagus cuniculus, UniProt G1T235); test: PGPH-L proteolytic activity assay, fluorogenic peptide Z-Leu-Leu-Glu-AMC; format: biochemical
[3] = tested on: CT-L activity of rabbit 20S proteasome; test: Dialysis using purified rabbit 20S proteasome; format: biochemical
Method in brief: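 Dialysed (3500 MWCO) against assay buffer at 4 °C; sampled at 0, 0.25, 1, 2, 4 and 18 h. CT-L activity read with 20 μM Suc-LLVY-AMC, 1 h at 37 °C, AMC ex 355/em 460 nm. Normalised to DMSO control.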

[4] = target: T2, T-L activity of purified 20S rabbit proteasome (Oryctolagus cuniculus, UniProt G1SWK8); test: T-L proteolytic activity assay, fluorogenic peptide Bz-Val-Gly-Arg-AMC; format: biochemical
T2 sequence (G1SWK8 44-271): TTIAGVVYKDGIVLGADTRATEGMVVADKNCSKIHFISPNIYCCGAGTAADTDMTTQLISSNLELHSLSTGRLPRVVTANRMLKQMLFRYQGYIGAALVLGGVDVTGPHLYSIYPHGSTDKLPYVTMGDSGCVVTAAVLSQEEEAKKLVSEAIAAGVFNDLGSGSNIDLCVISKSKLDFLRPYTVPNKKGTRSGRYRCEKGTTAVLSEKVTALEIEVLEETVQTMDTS

MDA-MB-468 cells = test: MTT proliferation/survival assay; format: cell-based, human; details: 120 h incubation
Method in brief: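 MDA-MB-468 cells were grown in DMEM with 10% FBS and penicillin/streptomycin at 37 °C in 5% CO2, then attached overnight. They were exposed to varying inhibitor concentrations for 120 h. MTT (1 mg/ml in fresh medium) was added for 3 h, formazan dissolved in DMSO, and absorbance read at 540 nm. IC50 came from the fit Y = M + (L–M)/(1+10^(X–logIC50)).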

[5] = target: proteasomal CT-L activity in intact human MDA-MB-468 cancer cells (Homo sapiens, UniProt P28074); test: CT-L activity in intact MDA-MB-468 cells; format: cell-based

Compound: Cc1ccc(CNC(=O)N(Cc2nc(-c3ccccc3)no2)C(C)C)cc1 [Compound 14, 1-Isopropyl-3-(4-methylbenzyl)-1-((3 phenyl-1,2,4-oxadiazol-5-yl)methyl)urea]
- IC50 [1]: > 10 µM

Compound: Cc1ccc(OCC(=O)N(Cc2nc(-c3ccc(C)cc3)no2)CC(C)C)cc1 [Compound 12a, N-Isobutyl-N-((3-p-tolyl-1,2,4-oxadiazol-5-yl)methyl)-2-(p-tolyloxy)acetamide]
- fold loss of CT-L activity compared to 1 ([1]; relative to compound 1): 4 fold

Compound: CCCc1ccc(OCC(=O)N(Cc2nc(-c3cnccn3)no2)C(C)C)cc1 [Compound 11am, N-Isopropyl-2-(4-propylphenoxy)-N-((3-(pyrazin-2-yl)-1,2,4-oxadiazol-5-yl)methyl)acetamide]
- fold loss of CT-L activity compared to 11ad [1]: 3 fold

Compound: Cc1ccc(OCC(=O)N(CCc2nc(-c3ccccc3)no2)C(C)C)cc1 [Compound 23, N-Isopropyl-N-(2-(3-phenyl-1,2,4-oxadiazol-5-yl)ethyl)-2-(p-tolyloxy)acetamide]
- IC50 [1]: > 10 µM

Compound: Cc1ccc(-c2noc(CN(C(=O)COc3ccccc3)C(C)C)n2)cc1 [Compound 11k, N-Isopropyl-2-phenoxy-N-((3-p-tolyl-1,2,4-oxadiazol-5-yl)methyl)acetamide]
- fold loss of CT-L activity compared to 1 ([1]; relative to compound 1): 14 fold

Compound: CC(C)N(Cc1nc(-c2ccccc2)no1)C(=O)COc1ccc(F)cc1 [Compound 11s, 2-(4-Fluorophenoxy)-N-isopropyl-N-((3-phenyl-1,2,4-oxadiazol-5-yl)methyl)acetamide]
- fold loss of CT-L inhibitory activity compared to 11b ([1]; relative to 11b): 16 fold

Compound: CCN(Cc1nc(-c2ccc(C)cc2)no1)C(=O)COc1ccc(C)cc1 [Compound 12b, N-Ethyl-N-((3-p-tolyl-1,2,4-oxadiazol-5-yl)methyl)-2-(p-tolyloxy)acetamide]
- fold loss of CT-L activity compared to 1 ([1]; relative to compound 1): 10 fold

Compound: CC(C)N(Cc1nc(-c2ccc(C(F)(F)F)cc2)no1)C(=O)COc1ccccc1 [Compound 11l, N-Isopropyl-2-phenoxy-N-((3-(4-(trifluoromethyl)phenyl)-1,2,4-oxadiazol-5-yl)methyl)acetamide]
- fold loss of CT-L activity compared to 1 ([1]; relative to compound 1): 18 fold

Compound: Cc1ccc(OCC(=O)N(Cc2nc(-c3ccc(C)cc3)no2)C(C)C)cc1 [Compound 1, N-Isopropyl-N-((3-p-tolyl-1,2,4-oxadiazol-5-yl)methyl)-2-(p-tolyloxy)acetamide]
- IC50 [2]: > 100 µM
- time to full recovery of CT-L activity upon dialysis ([3]; pre-incubation with 10 μM compound for 30 min, dialysis at 4 °C): ≤ 2 h
- IC50 [4]: > 100 µM
- inhibition of tumor cell survival/proliferation (MTT) (MDA-MB-468 cells): inhibited survival/proliferation

Compound: CCCc1ccc(OCC(=O)N(Cc2nc(-c3cccnc3)no2)C(C)C)cc1 [Compound 11ad]
- IC50 [2]: > 100 µM
- fold more potent than 1 (CT-L IC50) ([1]; relative to compound 1): 22 fold
- IC50 [5]: 0.37 µM
- IC50 [4]: > 100 µM
- inhibition of tumor cell survival/proliferation (MTT) (MDA-MB-468 cells): inhibited survival/proliferation; also recorded: anti-proliferative activity at low micromolar concentrations

Compound: CC(C)N(Cc1nc(-c2ccccc2)no1)C(=O)COc1ccc2cc(Br)ccc2c1 [Compound 11r, 2-(6-Bromonaphthalen-2-yloxy)-N-isopropyl-N-((3-phenyl-1,2,4-oxadiazol-5-yl)methyl)acetamide]
- IC50 [1]: > 10 µM

Compound: CC(=O)N[C@@H](CSC(=O)[C@]1([C@@H](O)C(C)C)NC(=O)[C@H](C)[C@@H]1O)C(=O)O [lactacystin, reference compound]
- CT-L activity recovered upon dialysis ([3]; after 18 hours of dialysis, lactacystin 2.5 μM): very little CT-L activity was recovered

Compound: CCCc1ccc(OCC(=O)N(Cc2nc(-c3ncccn3)no2)C(C)C)cc1 [Compound 11ao, N-Isopropyl-2-(4-propylphenoxy)-N-((3-(pyrimidin-2-yl)-1,2,4-oxadiazol-5-yl)methyl)acetamide]
- fold loss of CT-L activity compared to 11ad [1]: 40 fold

Compound: CC(C)N(Cc1nc(-c2ccccc2)no1)C(=O)COc1ccc(-c2ccccc2)cc1 [Compound 11q, 2-(Biphenyl-4-yloxy)-N-isopropyl-N-((3-phenyl-1,2,4-oxadiazol-5-yl)methyl)acetamide]
- IC50 [1]: > 10 µM

Compound: CC(C)N(Cc1nc(-c2ccccc2)no1)C(=O)COc1ccccc1 [Compound 11j, N-Isopropyl-2-phenoxy-N-((3-phenyl-1,2,4-oxadiazol-5-yl)methyl)acetamide]
- fold loss of CT-L activity compared to 1 ([1]; relative to compound 1): 10 fold
